The compounds below were run against T1, Peroxisome proliferator-activated receptor alpha (Homo sapiens, UniProt Q07869).
T1 sequence (Q07869 whole entry): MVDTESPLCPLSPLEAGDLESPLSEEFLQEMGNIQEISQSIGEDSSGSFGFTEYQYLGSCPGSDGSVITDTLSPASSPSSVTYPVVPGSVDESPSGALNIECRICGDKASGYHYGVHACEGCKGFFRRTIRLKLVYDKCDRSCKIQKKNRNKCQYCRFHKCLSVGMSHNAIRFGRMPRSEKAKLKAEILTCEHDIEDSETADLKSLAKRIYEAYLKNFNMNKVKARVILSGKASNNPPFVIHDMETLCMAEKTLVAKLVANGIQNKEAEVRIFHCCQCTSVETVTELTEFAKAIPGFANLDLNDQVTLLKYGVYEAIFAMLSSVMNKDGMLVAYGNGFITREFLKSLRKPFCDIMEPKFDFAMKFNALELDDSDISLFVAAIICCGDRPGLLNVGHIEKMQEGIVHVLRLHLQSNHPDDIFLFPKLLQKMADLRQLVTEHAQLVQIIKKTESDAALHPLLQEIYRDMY
Cc1cc(OCc2ccc(F)cc2)ccc1CNc1cccc(C(=O)O)c1 gave an EC50 of 1.45 µM. With O=C(O)c1cccc(NCc2ccc(OCc3ccc(F)cc3)cc2OCc2ccc(F)cc2)c1 the EC50 was 0.93 µM. With C[C@@H](Oc1ccc(CNc2cccc(C(=O)O)c2)cc1)c1ccc(F)cc1 the EC50 was 25.6 µM. O=C(O)c1cc(F)cc(NCc2ccc(OCc3ccc(F)cc3)cc2)c1 gave an EC50 of 0.58 µM. Compound O=C(O)c1cccc(NCc2ccc(OCc3ccc(C(F)(F)F)cc3)cc2)c1 has an EC50 of 0.96 µM. Work on CN(Cc1ccc(OCc2ccc(F)cc2)cc1)c1cccc(C(=O)O)c1 yielded an EC50 of 0.9 µM. Work on O=C(O)c1cc(NCc2ccc(OCc3ccc(F)cc3)cc2)ccc1F yielded an EC50 of 1.61 µM. Work on O=C(O)c1cccc(NCc2ccc(OCc3ccc(F)c(F)c3)cc2)c1 yielded an EC50 of 0.36 µM. O=C(O)c1cccc(NCc2ccc(OCc3cccc(F)c3)cc2)c1 was tested, and the EC50 was 1.18 µM. With O=C(O)c1cccc(NCc2ccc(OCc3ccc(F)cc3)c(OCc3ccc(F)cc3)c2)c1 the EC50 was 0.81 µM. With O=C(O)c1cc(F)cc(NCc2ccc(OCc3ccc(F)cc3)c(Cl)c2)c1 the EC50 was 0.052 µM. Work on Cc1cc(CN(C)c2cccc(C(=O)O)c2)ccc1OCc1ccc(F)cc1 yielded an EC50 of 0.067 µM. In the case of CC(C)(Oc1ccc(CNc2cccc(C(=O)O)c2)cc1)c1ccc(F)cc1, the EC50 is reported as 8.52 µM. Work on O=C(O)c1cccc(NCc2ccc(OCc3ccc(I)cc3)cc2)c1 yielded an EC50 of 1.45 µM. In the case of O=C(O)c1cccc(NCc2ccc(OCc3ccc(Br)cc3)cc2)c1, the EC50 is reported as 0.97 µM. In the case of O=C(O)c1cccc(NCc2ccc(OCc3ccc(Cl)cc3)cc2)c1, the EC50 is reported as 0.83 µM. Compound O=C(O)c1cccc(NCc2ccc(OCc3ccc(F)cc3F)cc2)c1 has an EC50 of 0.54 µM. Compound O=C(O)c1cc(Br)cc(NCc2ccc(OCc3ccc(F)cc3)cc2)c1 has an EC50 of 1.12 µM.

The compounds below were run against T2, Peroxisome proliferator-activated receptor gamma (Homo sapiens, UniProt P37231) (assay: Agonist activity at human PPARgamma expressed in nonhuman mammalian cells assessed as increase in receptor transcriptional activity incubated for 22 to 24 hrs by luciferase reporter gene assay).
T2 sequence (P37231 whole entry): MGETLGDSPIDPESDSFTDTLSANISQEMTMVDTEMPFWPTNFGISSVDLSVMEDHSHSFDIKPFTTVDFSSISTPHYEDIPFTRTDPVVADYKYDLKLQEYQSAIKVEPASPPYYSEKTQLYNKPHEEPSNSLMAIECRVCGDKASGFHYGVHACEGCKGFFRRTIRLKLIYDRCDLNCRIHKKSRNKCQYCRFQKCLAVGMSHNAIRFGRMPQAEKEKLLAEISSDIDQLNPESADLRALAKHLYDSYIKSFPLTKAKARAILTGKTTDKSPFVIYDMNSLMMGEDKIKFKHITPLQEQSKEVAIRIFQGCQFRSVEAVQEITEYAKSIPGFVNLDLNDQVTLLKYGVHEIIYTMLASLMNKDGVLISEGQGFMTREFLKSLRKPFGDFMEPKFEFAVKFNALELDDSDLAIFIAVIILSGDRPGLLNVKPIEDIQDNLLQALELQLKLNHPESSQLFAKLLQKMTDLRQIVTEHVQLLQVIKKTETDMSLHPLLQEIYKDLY
Assay type: cell-based
How it was run: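 Reporter cells (nonhuman mammalian, engineered PPAR receptor with luciferase linked to response promoter) pre-incubated 4–6 h at 37 °C, 5% CO2 in medium with 10% charcoal-stripped FBS. Medium replaced with compound-containing screening medium, 22–24 h at 37 °C, then luciferase detection reagent, luminescence read. Multi-point dose-response for EC50; mean ± SEM of at least two separate experiments in triplicate.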
O=C(O)c1cccc(NCc2ccc(OCc3ccc(F)cc3)cc2)c1 showed an EC50 of over 100 µM. Compound O=C(O)c1cc(F)cc(NCc2ccc(OCc3ccc(F)cc3)cc2)c1 has an EC50 of over 100 µM. For O=C(O)c1cccc(NCc2ccc(OCc3ccc(F)cc3F)cc2)c1, the EC50 was over 100 µM. O=C(O)c1cc(Br)cc(NCc2ccc(OCc3ccc(F)cc3)cc2)c1 was tested, and the EC50 was over 100 µM.

These compounds were tested against T3, Peroxisome proliferator-activated receptor alpha (Homo sapiens) (UniProt Q07869) (assay: Binding affinity to His-tagged PPARalpha LBD (unknown origin) expressed in Escherichia coli Rosetta (DE3) assessed as change in enthalpy at 25 degree C by isothermal titration calorimetry).
T3 sequence (whole entry): T1 sequence (Q07869 whole entry)
Compound O=C(O)c1cccc(NCc2ccc(OCc3ccc(F)cc3)cc2)c1 has a deltaH of -8.18 kcal/mol. Cc1nc(-c2ccc(C(F)(F)F)cc2)sc1C(=O)NCc1ccc(OC(C)(C)C(=O)O)cc1 gave a deltaH of -14.1 kcal/mol.

The compounds below were run against T3, Peroxisome proliferator-activated receptor alpha (Homo sapiens) (assay: Binding affinity to His tagged PPARalpha LBD (unknown origin) expressed in Escherichia coli Rosetta (DE3) assessed as change in entropy at 25 degree C by isothermal titration calorimetry).
O=C(O)c1cccc(NCc2ccc(OCc3ccc(F)cc3)cc2)c1 was tested, and the -TdeltaS was 0.98 kcal/mol. Work on Cc1nc(-c2ccc(C(F)(F)F)cc2)sc1C(=O)NCc1ccc(OC(C)(C)C(=O)O)cc1 yielded a -TdeltaS of 4.9 kcal/mol.

Each compound was assayed against T3, Peroxisome proliferator-activated receptor alpha (Homo sapiens) (assay: Agonist activity at human PPARalpha expressed in nonhuman mammalian cells assessed as maximal increase in receptor transcriptional activity incubated for 22 to 24 hrs by luciferase reporter gene assay relative to GW590735).
Assay type: cell-based
For O=C(O)c1ccc(NCc2ccc(OCc3ccc(F)cc3)cc2)cc1, the fold change (FC) was 0.4. Work on Cc1cc(CNc2cccc(C(=O)O)c2)ccc1OCc1ccc(Cl)cc1 yielded a fold change (FC) of 1.2. In the case of CC(C)(Oc1ccc(NCc2ccc(OCc3ccc(F)cc3)cc2)cc1)C(=O)O, the fold change (FC) is reported as 1.8. Compound Cc1cc(CNc2cccc(C(=O)O)c2)ccc1OCc1cc(F)cc(F)c1 has a fold change (FC) of 1.6. Fc1ccc(COc2ccc(CNc3cccc(-c4nnn[nH]4)c3)cc2)cc1 gave a fold change (FC) of 1.6. With Cc1cc(OCc2ccc(F)cc2)ccc1CNc1cccc(C(=O)O)c1 the fold change (FC) was 1.2. With O=C(O)c1cccc(NCc2ccc(OCc3ccc(F)cc3)cc2)c1 the fold change (FC) was 1.3. For O=C(O)c1cccc(NCc2ccc(OCc3ccc(F)cc3)cc2OCc2ccc(F)cc2)c1, the fold change (FC) was 1.2. Compound Cc1nc(-c2ccc(C(F)(F)F)cc2)sc1C(=O)NCc1ccc(OC(C)(C)C(=O)O)cc1 has a fold change (FC) of 1. For C[C@@H](Oc1ccc(CNc2cccc(C(=O)O)c2)cc1)c1ccc(F)cc1, the fold change (FC) was 0.6. O=C(O)c1cc(F)cc(NCc2ccc(OCc3ccc(F)cc3)cc2)c1 showed a fold change (FC) of 1.1. O=C(O)c1cccc(NCc2ccc(OCc3ccc(C(F)(F)F)cc3)cc2)c1 gave a fold change (FC) of 0.9. CN(Cc1ccc(OCc2ccc(F)cc2)cc1)c1cccc(C(=O)O)c1 gave a fold change (FC) of 1.7. For O=C(O)c1cc(NCc2ccc(OCc3ccc(F)cc3)cc2)ccc1F, the fold change (FC) was 1.2. With O=C(O)c1cccc(NCc2ccc(OCc3ccc(F)c(F)c3)cc2)c1 the fold change (FC) was 1.2. Compound O=C(O)c1cccc(NCc2ccc(OCc3cccc(F)c3)cc2)c1 has a fold change (FC) of 1.2. In the case of O=C(O)c1cccc(NCc2ccc(OCc3ccc(F)cc3)c(OCc3ccc(F)cc3)c2)c1, the fold change (FC) is reported as 1.4. For O=C(O)c1cc(F)cc(NCc2ccc(OCc3ccc(F)cc3)c(Cl)c2)c1, the fold change (FC) was 1.8. Cc1cc(CN(C)c2cccc(C(=O)O)c2)ccc1OCc1ccc(F)cc1 was tested, and the fold change (FC) was 2.1. CC(C)(Oc1ccc(CNc2cccc(C(=O)O)c2)cc1)c1ccc(F)cc1 gave a fold change (FC) of 0.8. For O=C(O)c1cccc(NCc2ccc(OCc3ccc(I)cc3)cc2)c1, the fold change (FC) was 1.1. O=C(O)c1cccc(NCc2ccc(OCc3ccc(Br)cc3)cc2)c1 gave a fold change (FC) of 1.3. Work on O=C(O)c1cccc(NCc2ccc(OCc3ccc(Cl)cc3)cc2)c1 yielded a fold change (FC) of 1.5. O=C(O)c1cccc(NCc2ccc(OCc3ccc(F)cc3F)cc2)c1 was tested, and the fold change (FC) was 1.2. Compound O=C(O)c1cc(Br)cc(NCc2ccc(OCc3ccc(F)cc3)cc2)c1 has a fold change (FC) of 1.4.

Species on record: Homo sapiens
Assay: Selectivity index, ratio of EC50 for human PPARdelta expressed in nonhuman mammalian cells to EC50 for human PPARalpha expressed in nonhuman mammalian cells measured after 22 to 24 hrs by luciferase reporter gene assay
Assay type: cell-based
How it was run: (§1)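 Reporter cells (non-human mammalian) expressing human PPARα, γ or δ linked to a luciferase reporter were pre-incubated 4–6 h at 37 °C, 5% CO2 in medium with 10% charcoal-stripped FBS. SI = EC50(PPARγ or δ)/EC50(PPARα).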
O=C(O)c1cc(F)cc(NCc2ccc(OCc3ccc(F)cc3)cc2)c1 gave a Ratio EC50 of over 170. With O=C(O)c1cccc(NCc2ccc(OCc3ccc(F)cc3F)cc2)c1 the Ratio EC50 was over 175. O=C(O)c1cc(Br)cc(NCc2ccc(OCc3ccc(F)cc3)cc2)c1 was tested, and the Ratio EC50 was over 100.

The compounds below were run against T4, Peroxisome proliferator-activated receptor delta (Homo sapiens, UniProt Q03181) (assay: Agonist activity at human PPARdelta expressed in nonhuman mammalian cells assessed as increase in receptor transcriptional activity incubated for 22 to 24 hrs by luciferase reporter gene assay).
T4 sequence (Q03181 whole entry): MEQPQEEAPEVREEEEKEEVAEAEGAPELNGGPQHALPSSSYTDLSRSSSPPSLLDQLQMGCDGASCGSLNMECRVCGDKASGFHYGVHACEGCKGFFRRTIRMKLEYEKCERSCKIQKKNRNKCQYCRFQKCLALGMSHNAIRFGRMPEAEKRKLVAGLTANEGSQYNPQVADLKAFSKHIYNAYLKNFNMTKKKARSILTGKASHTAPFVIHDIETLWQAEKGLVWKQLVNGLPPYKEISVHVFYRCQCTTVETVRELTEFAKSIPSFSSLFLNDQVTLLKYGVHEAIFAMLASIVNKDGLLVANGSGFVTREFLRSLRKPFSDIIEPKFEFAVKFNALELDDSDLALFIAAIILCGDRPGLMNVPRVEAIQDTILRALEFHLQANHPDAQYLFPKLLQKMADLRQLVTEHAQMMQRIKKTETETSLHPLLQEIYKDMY
Assay type: cell-based
With O=C(O)c1cccc(NCc2ccc(OCc3ccc(F)cc3)cc2)c1 the EC50 was over 100 µM. O=C(O)c1cc(F)cc(NCc2ccc(OCc3ccc(F)cc3)cc2)c1 showed an EC50 of over 100 µM. For O=C(O)c1cccc(NCc2ccc(OCc3ccc(F)cc3F)cc2)c1, the EC50 was over 100 µM. O=C(O)c1cc(Br)cc(NCc2ccc(OCc3ccc(F)cc3)cc2)c1 was tested, and the EC50 was over 100 µM.

Species on record: Homo sapiens
Assay: Selectivity index, ratio of EC50 for human PPARgamma expressed in nonhuman mammalian cells to EC50 for human PPARalpha expressed in nonhuman mammalian cells measured after 22 to 24 hrs by luciferase reporter gene assay
Assay type: cell-based
How it was run: as §1
O=C(O)c1cc(F)cc(NCc2ccc(OCc3ccc(F)cc3)cc2)c1 showed a Ratio EC50 of over 170. Compound O=C(O)c1cccc(NCc2ccc(OCc3ccc(F)cc3F)cc2)c1 has a Ratio EC50 of over 175. For O=C(O)c1cc(Br)cc(NCc2ccc(OCc3ccc(F)cc3)cc2)c1, the Ratio EC50 was over 100.

From ChEMBL document CHEMBL4342468, “Evolution of a 4-Benzyloxy-benzylamino Chemotype to Provide Efficacious, Potent, and Isoform Selective PPARα Agonists as Leads for Retinal Disorders” (J Med Chem, 2020)
